DSG3 Ab inh – human desmoglein-3 autoantibody binding inhibition | P32926 | actives 0.48% (n = 310,000) | binding (percent of control), % at 10 µM | DSG3-coupled beads, scFv-anti-DSG3-GFP binding, flow cytometry; hits give low values;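 active means binding more than 3 SD below its plate's average and above zero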;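 further: hits lower antibody fragment binding to DSG3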
Scp-1 inhibitor – inhibitors of human Scp-1 phosphatase | Q9GZU7 | Recombinant Scp1, phosphopeptide, malachite green phosphate absorbance | inhibition, % at 20 µM | actives 0.88% (n = 340,000) | AID 493091;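 active means inhibition above about 50% at 20 µM, limit read from the data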;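 further: plate controls were DMSO wells with enzyme for no effect and wells lacking enzyme for full effect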
Target sequence (Q9GZU7 76-261 limits assumed): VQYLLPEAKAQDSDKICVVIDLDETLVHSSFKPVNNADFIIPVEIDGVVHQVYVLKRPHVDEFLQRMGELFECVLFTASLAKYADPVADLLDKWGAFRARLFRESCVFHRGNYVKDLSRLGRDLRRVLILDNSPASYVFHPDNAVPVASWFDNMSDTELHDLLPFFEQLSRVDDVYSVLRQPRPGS
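Test system: SCP-1 phosphatase catalytic domain, residues 76-261 | Compound dosing: One concentration, 20 µM, with 1.0% DMSO | Schedule: 45 min room-temperature reaction, 5 min colour, 30 min stabiliser | Detection: Absorbance at 630 nm | Read-out basis: % inhibition of SCP-1 phosphate liberation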
SUMO1-SIM PPI – SUMO1-SIM interaction modulation. SUMO1 binding to a labelled peptide, TR-FRET, 1 h. inhibition, % at 20 µM. P63165. actives 0.33% (n = 360,000); in the data active means inhibition above about 37%
Target sequence (P63165 whole entry, looked up): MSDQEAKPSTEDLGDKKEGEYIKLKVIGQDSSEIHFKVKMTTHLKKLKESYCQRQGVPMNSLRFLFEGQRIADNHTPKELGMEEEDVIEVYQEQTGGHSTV
LMPTP inh – blocks human LMPTP phosphatase. P24666. inhibition, % at 20 µM. actives 0.22% (n = 360,000). AID 651560. recombinant LMPTP-A, OMFP fluorogenic substrate, fluorescence intensity;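 active means compounds that cut the enzyme signal by at least half of the control window in the single-dose screen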;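 further: plate controls were DMSO wells with enzyme plus substrate for no effect and substrate without enzyme for full effect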
Target sequence (P24666 whole entry, looked up): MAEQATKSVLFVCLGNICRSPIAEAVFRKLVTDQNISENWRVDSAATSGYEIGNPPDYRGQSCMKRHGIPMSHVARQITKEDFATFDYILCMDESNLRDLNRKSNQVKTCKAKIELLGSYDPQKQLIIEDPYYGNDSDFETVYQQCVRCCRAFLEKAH
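material = LMPTP-A | quantity = 0.625 nM enzyme | reagent = OMFP substrate, 400 µM final | buffer or medium = Bis-Tris pH 6.0, DTT, detergent | detection = endpoint fluorescence intensity from OMFP dephosphorylation | dosing = single 20 µM dose | read-out basis = % inhibition relative to no-enzyme and uninhibited control wells | control set = no-enzyme and uninhibited controls | timing = 50 min at room temperature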
STEP block – STEP (human) phosphatase inhibition. recombinant STEP, OMFP fluorogenic substrate, fluorescence. actives 0.25% (n = 360,000). P54829. inhibition, % at 20 µM;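 active means inhibition at 20 µM, scaled per plate between control wells, above about 37%, limit read from the data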;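 further: 0% = DMSO with enzyme and substrate and 100% = substrate only without enzyme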
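Assay system: isolated STEP enzyme. Buffer or medium: pH 6.0 Bis-Tris with DTT and Tween 20. Also added: fluorogenic phosphatase substrate OMFP at 25 µM final. Dosing: 20 µM, 1% DMSO. Timing: 20 min reaction, room temperature, in the dark. Measured by: fluorescence intensity, excitation 480 nm, emission 540 nm. Evaluation: normalized % inhibition.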
An asterisk follows results filed as active; x = not tested or not shown. Hits are enriched below; roughly 1.7% of the tested compounds scored in any of these assays.

SMILES	DSG3 Ab inh	Scp-1 inhibitor	SUMO1-SIM PPI	LMPTP inh	STEP block
CC(OC(=O)c1cc2sccc2n1C)C(=O)NCc1ccc(F)cc1 (stereo not given)	99.4	-1.9	-1.8	1.0	-1.6
C#CCN1C(=O)S/C(=C\c2ccc(-c3ccc(C(=O)O)cc3C)o2)C1=O	103.8	61.7*	19.1	21.8	-0.1
CCCOc1ccc(/C=C2/C(=O)ON=C2C)cc1OCC	94.6	-4.5	18.7	0.3	1.8
COc1ccc(NC(=O)CN(C)CC(=O)Nc2ccc(N3CCOCC3)cc2)c([N+](=O)[O-])c1	67.1*	-2.5	-20.8	1.2	-1.9
COc1ccc(Cl)cc1C(=O)Nc1cccc(-c2ccc3nncn3n2)c1	94.8	42.1	46.9*	39.6	61.3*
Cn1c(N)c(N2CCCCC2)c(=O)n(CC(=O)Nc2ccc(Cl)c(Cl)c2)c1=O	106.2	-3.0	55.9*	-0.8	-1.9
Cc1cc(C)c(Nc2cc(S(=O)(=O)O)c(N)c3c2C(=O)c2ccccc2C3=O)c(C)c1	91.4	27.4	74.0*	33.3	1.6
Cc1ccc(NP(=O)(c2ccc(N(C)C)cc2NC(=O)c2cccs2)N2CCOCC2)cc1Cl (stereo not given)	85.3*	-8.0	5.9	4.2	-3.1
O=C(O)c1csc(N/N=C/c2ccc(Br)cc2)n1	104.8	-1.4	4.9	58.5*	-1.3
COc1ccnc(N2CCN(c3cccc(C(F)(F)F)c3)CC2)c1C#N	79.2*	-5.2	-7.2	1.5	2.0
N#C/C(=C\c1cccc(OCC(=O)O)c1)c1nc2ccccc2[nH]1	117.3	-8.3	-1.1	0.9	-1.3
O=C(COC(=O)Cc1c(Cl)cccc1Cl)NCCC1=CCCCC1	93.5	-10.7	-0.1	-0.3	5.9
O=C(Nc1ccc(NC(=O)N2CCN(c3ccccc3O)CC2)cc1)N1CCN(c2ccccc2O)CC1	53.9*	-7.7	-4.8	10.0	2.8
C(=C\c1ccco1)/c1ccc2ccccc2n1	102.4	-6.9	9.5	57.0*	4.8
Cc1ccc(S(=O)(=O)N2[C@@H](c3ccc(Br)cc3)C(C(=O)O)=CC[C@H]2c2ccc(Cl)c(Cl)c2)cc1	102.6	-13.8	40.4*	2.3	1.2
COc1ccc(OC)c(CCNC(=O)c2ccc(NC3=NC4CS(=O)(=O)CC4S3)cc2)c1 (stereo not given)	102.4	-8.4	2.1	-1.1	-1.2
COc1ccc(CNC(=O)CCC(=O)n2ncc3cc(C)ccc32)cc1	76.0*	1.5	1.2	-1.1	5.1
CCOc1ccc2nc(-c3ccccc3)nc(SCC(=O)OC)c2c1	95.7	-6.0	3.4	-0.1	-1.1
O=C(Cc1ccccc1F)Nc1ccccc1-c1ccccc1	x	-9.6	2.1	-2.2	-0.1
CN(C)c1ccc(C#Cc2ccc3cc(CCO)oc(=O)c3c2)cc1	105.7	38.4	-13.6	68.0*	97.0*
CN(c1ccccc1C(=O)NC1CCCCC1)S(=O)(=O)c1ccccc1	x	-1.4	0.3	-0.3	0.4
Cc1cc(C)c2c(c1)C1C=CCC1C(c1ccc(S(=O)(=O)N3CCOCC3)cc1)N2 (stereo not given)	106.1	-3.8	-3.8	-1.5	0.3
COC(=O)CCCCCCCCC(O)CN1CCCCC1 (stereo not given)	85.2	-12.2	-0.9	-1.3	-1.7
O=C(CSc1nnc(-c2ccco2)o1)c1ccc[nH]1	87.7	39.9	18.0	52.7*	0.7
O=c1cc(CSc2nc(NCc3ccccc3)c3ccccc3n2)nc2ccc(Cl)cn12	109.4	0.6	-15.5	53.3*	0.1
SMILES	DSG3 Ab inh	Scp-1 inhibitor	SUMO1-SIM PPI	LMPTP inh	STEP block
CC(=O)/C(=N\Nc1cccc(Cl)c1)Sc1nnc(-c2ccccc2)n1-c1ccccc1	90.3	-6.8	-1.2	-1.3	4.3
CN(C)C(=O)c1ccccc1NC(=O)Cc1cccc2ccccc12	78.5	-3.7	-1.3	-1.9	-2.2
COc1ccc(S(=O)(=O)N2CCC(C(=O)NCCOc3ccccc3F)CC2)cc1OC	92.7	-0.1	-11.9	-0.3	-0.3
O=C(O)c1cc(Cl)c2c(c1)[C@@H]1C=CC[C@@H]1[C@H](c1ccc(S(=O)(=O)N3CCOCC3)cc1)N2	82.8	11.6	41.8*	0.4	1.1
Cc1cccn2c(=O)c(/C=C(\C#N)C(=O)NCc3ccccc3)c(N3CCC(C(N)=O)CC3)nc12	110.5	4.0	-7.7	-0.1	-1.4
Fc1cccc(F)c1/C=C/c1ccc2ccccc2n1	104.0	-1.2	-13.9	1.6	-0.3
Cn1c(C(=O)OC(C(=O)NCC2CCCO2)c2cccnc2)cc2sccc21 (stereo not given)	94.2	57.3*	-6.4	1.8	0.2
COc1ccc(NC(=O)c2ccc(-c3ccccc3)cc2)cc1S(=O)(=O)N1CCOCC1	88.0*	3.5	0.3	1.1	-1.4

Assay outcomes deposited in PubChem BioAssay by several laboratories.
